# Sampled rows, rich in hits. Any-hit rate of the full collection: about 2.5%.
# SENP7 inh: blocks the human protease SENP7; Q9BQF6; recombinant SENP7, Z-RLRGG-aminoluciferin luminescence, 40 min; inhibition, % at 5 µM; hit rate 1.5% among 330,000; AID 434973;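 active = inhibition above about 50% at the single test dose, limit read from the data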
# Target sequence (Q9BQF6 706-1050 limits assumed): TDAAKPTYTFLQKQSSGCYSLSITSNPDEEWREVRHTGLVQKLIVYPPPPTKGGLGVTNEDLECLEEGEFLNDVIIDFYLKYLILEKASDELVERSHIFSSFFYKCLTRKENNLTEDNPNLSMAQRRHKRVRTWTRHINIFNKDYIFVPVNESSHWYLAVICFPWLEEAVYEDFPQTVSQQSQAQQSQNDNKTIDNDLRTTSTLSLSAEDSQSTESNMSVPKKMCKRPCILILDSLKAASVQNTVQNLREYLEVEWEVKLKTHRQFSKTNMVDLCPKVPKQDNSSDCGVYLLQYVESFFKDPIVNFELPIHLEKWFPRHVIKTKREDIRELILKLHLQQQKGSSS
# SENP1 FRET inh: blocks the human SENP1 SUMO protease catalytic domain | Q9P0U3 | recombinant SENP1 catalytic domain, CyPet-SUMO1-YPet FRET cleavage | inhibition, % at 10 µM | hit rate 0.21% among 360,000;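 active = inhibition at least 30% at 10 µM, raw YFP signal under a set limit, fluorescence ratio 0.5 to 1.5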
# Target sequence (Q9P0U3 419-644 limits assumed): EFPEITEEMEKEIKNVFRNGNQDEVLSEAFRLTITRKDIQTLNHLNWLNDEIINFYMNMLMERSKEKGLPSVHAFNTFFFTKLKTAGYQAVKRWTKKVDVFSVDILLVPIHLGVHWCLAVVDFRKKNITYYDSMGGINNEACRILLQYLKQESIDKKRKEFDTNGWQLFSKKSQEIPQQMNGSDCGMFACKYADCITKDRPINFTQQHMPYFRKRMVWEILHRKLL
#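 Controls: no-enzyme wells low, DMSO-plus-enzyme wells high control. Test system: human recombinant His6-tagged SENP1 catalytic domain enzyme. Reagent: SFCypet-SUMO1-SFYpet FRET protein substrate, 25 nM final. Doses: one dose per compound, 10 µM, 0.5% DMSO. Detection: FRET, CFP and YFP emission. Timing: 50 min reaction at room temperature.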
# SENP8 block-1: blocks human SENP8 cleavage of Nedd8 substrate | hit rate 0.64% among 360,000 | Q96LD8 | recombinant SENP8, Nedd8 substrate fluorescence | inhibition, % at 20 µM; in the data active = inhibition mostly above about 40%, no sharp cut-off; inactive = mostly below about 27%
# SENP6 inh: inhibitors of human SENP6 protease; hit rate 1.8% among 330,000; Recombinant SENP6 catalytic domain, aminoluciferin luminescence; inhibition, % at 10 µM; AID 2599; Q9GZR1;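 active = inhibition above about 50% at the single tested dose, limit read from the data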
# SENP8 block-2: blocks the human protease SENP8; Q96LD8; purified SENP8, Z-RLRGG-aminoluciferin cleavage, luminescence; inhibition, % at 10 µM; hit rate 1.2% among 330,000; AID 2540; in the data active = inhibition above about 50%
# Hits are given with their value; 0 = inactive; - = no result shown.
SMILES,SENP7 inh,SENP1 FRET inh,SENP8 block-1,SENP6 inh,SENP8 block-2
COc1cccc(NC(=O)c2cc3cccc(OC)c3o/c2=N\O)c1,82,-,-,0,0
CCCC[C@H](CN[C@@H](CNC)[C@H](C)CC)NCCC12CCC(CC1)C2,0,0,0,0,0
Cc1ccc(C(=O)COC(=O)C2CC3CCCC(C2)C3=O)cc1[N+](=O)[O-] (centres undefined),0,0,0,0,0
CN(C1=C(NC(=O)c2ccc(Cl)cc2)C(=O)c2ccccc2C1=O)c1ccccc1,0,0,57,0,0
COc1cc(OC)c(C(=O)/C=C/c2ccccc2)c(O)c1O,0,0,45,0,0
O=C1C(NS(=O)(=O)c2cccs2)=C(N2CCN(c3cccc(Cl)c3)CC2)C(=O)c2ccccc21,0,0,70,0,0
COc1cc(/C=C(\CC(=O)O)c2nc3ccccc3s2)cc(OC)c1O,0,57,0,0,0
C=CCc1cccc2cc(C(=O)Nc3cccc(C(=O)O)c3)c(=O)oc12,0,-,-,55,0
CCOc1ccc(NC(=O)c2cc3ccccc3cc2O)cc1,68,0,0,0,0
Cc1ccc(-c2cc(-c3ccccc3)no2)c(O)c1,-,0,0,-,-
ClN=C1C=CC=CC1=NCl,-,0,38,-,-
CC(C)NC[C@@H](O)c1ccc(O)c(O)c1,0,0,44,0,0
O=C(Nc1ncc([N+](=O)[O-])s1)c1cccc([N+](=O)[O-])c1,101,0,0,96,97
Cc1[nH]n(C(N)=S)c(=O)c1N=Nc1ccc(S(=O)(=O)N2CCCC2)cc1,0,0,0,0,0
COc1cc(/C=C2\SC(=S)NC2=O)ccc1OS(=O)(=O)c1ccccc1,0,-,-,59,0
COC(=O)c1ccc2c(c1)C(=O)/C(=C/c1ccc(O)cc1)O2,-,0,0,-,-
O=c1[nH][nH]c2c1[C@H](c1ccc(Cl)cc1)O[C@H](C1CC1)C2,-,0,0,-,-
O=C(N/N=C/c1cc2c(cc1Cl)OCO2)c1ccncc1,0,0,0,0,0
O=C(Nc1ccc(Br)cn1)c1ccc(Cl)s1,54,0,0,61,0
CC1CCN(C(=S)NC(=O)c2cccs2)CC1,0,0,0,0,0
CC(NC(=O)Cn1cccc1)c1ccccc1 (centres undefined),0,0,0,0,0
CCS(=O)(=O)c1ccc2oc(Nc3ccccc3Br)nc2c1,95,0,0,92,87
COc1ccc(CN=Cc2[nH]c3ccc(Br)c(Cl)c3c2O)cc1,0,0,48.8,0,0
Cc1ccccc1N1C(=O)c2cccc3cccc(c23)C1=O,0,0,0,0,0
CCN1CCN(C2=C(NS(=O)(=O)c3ccccc3)C(=O)c3ccccc3C2=O)CC1,0,0,58,0,0
SMILES,SENP7 inh,SENP1 FRET inh,SENP8 block-1,SENP6 inh,SENP8 block-2
COc1cc(/C=C2/C(=O)NN(c3ccc(C)c(Cl)c3)C2=O)cc([N+](=O)[O-])c1O,0,0,50,0,0
Cc1ccc(O)c(C(=O)c2cc(C#N)c(=O)n(CC3CCCO3)c2)c1 (centres undefined),0,0,0,0,0
Cc1cc(C(=O)N2CCCC(Nc3ccccc3)C2)c2ccc(F)cc2n1 (centres undefined),0,0,0,0,0
CC(=O)N1CCc2cc(N=NC3=C(O)CCCC3=O)ccc21,0,47,0,0,0
Cc1ccc(S(=O)(=O)C(C#N)c2nc3ccccc3nc2N2CCCC2)cc1 (centres undefined),0,0,0,73,77
CCOC(=O)c1csc(NC(=O)c2cc(=O)c3ccccc3o2)n1,0,0,0,0,0
O=C(O)c1ccc(N=N/C(=N\Nc2ccc(C(=O)O)cc2)c2ccccc2)cc1,0,0,45,0,0
CC1(C)Nc2ccc(O)cc2-c2c1ssc2=S,0,0,67,0,0
Cc1[nH]c(=O)[nH]c(=O)c1S(=O)(=O)Nc1ccc(F)cc1Cl,0,0,0,0,0
CC1(C(=O)O)CCCN1C(=O)c1cccc(F)c1 (centres undefined),-,0,0,-,-
CCCCn1c(N)c(N(CCOC)C(=O)C2CCN(S(=O)(=O)c3ccccc3)CC2)c(=O)[nH]c1=O,0,0,0,0,0
O=C(O)CC(C(=O)O)c1ccc(OCCCCOc2ccc(C(CC(=O)O)C(=O)O)cc2)cc1 (centres undefined),0,0,0,0,0
O=[N+]([O-])c1cc([N+](=O)[O-])c2nonc2c1Nc1ccccc1O,0,0,0,0,0
CCCCn1c(NC(=O)c2ccc(F)cc2)c(C#N)c2nc3ccccc3nc21,0,-,-,92.2,95.2
CCCCN1C(=O)/C(=C/C=C2/CC(C)(C)CN2C)SC1=S,0,0,46.5,0,0
Nc1cc(N)c(OCC(F)(F)F)cc1OCC(F)(F)F,0,32.0,85.3,0,0
N#C/C(=C(/O)c1ccc2c(c1)OCO2)c1nc2cc(C(F)(F)F)ccc2s1,0,0,0,0,54
O=C(O)/C=C/c1ccc(S(=O)(=O)N2CCN(CCN3C(=O)C4C5C=CC(C5)C4C3=O)CC2)cc1 (centres undefined),0,0,0,0,0
CCOC(=O)c1[nH]c(C)c(C(=O)Nc2ccc3c(c2)OCCO3)c1C,0,0,0,0,0
COc1ccc(Cc2cc(NCc3ccccc3)c3ncn(C(C)C)c3c2)cc1,0,0,0,0,0
Brc1cc2c(cc1C1Nc3ccccc3C3C=CCC31)OCO2 (centres undefined),0,0,40,0,0
CC(=O)c1cc2ccc(O)cc2oc1=O,0,0,0,0,0
O=C(NCc1ccc2c(c1)OCO2)C1CC(c2ccccc2O)=NO1 (centres undefined),0,0,0,0,0
Cc1cc2c(=Cc3ccc(N(C)C)cc3)c3ccccc3n2[n+]1C,-,41,43,-,-
COc1cccc(CNc2ncc(Br)cc2Br)c1O,0,0,40,0,0
SMILES,SENP7 inh,SENP1 FRET inh,SENP8 block-1,SENP6 inh,SENP8 block-2
Cc1cc(-c2csc(NC(=O)c3ccc(=O)n(C)n3)n2)c(C)n1CC1CCCO1 (centres undefined),0,0,43,0,0
Cc1ccc2oc(/N=C(\N)NC(=O)C(C)(C)C)nc2c1,65,0,0,0,0
CCOc1ccc(CCNC(=O)c2ccc3c(=O)[nH]c4c(C(=O)NC(C)C)sc(=S)n4c3c2)cc1,0,48,0,0,0
COC(=O)c1cccc(-n2sc3ccccc3c2=O)c1,0,0,0,70,57
O=C1CC(c2ccco2)CC(O)=C1C=NCCN1CCNCC1 (centres undefined),0,0,0,0,0
CCC(=O)N1Cc2cc(C(=O)Nc3nccs3)nc(-c3cccc(-c4ccccc4OC)c3)c2[C@@H]1CCO,-,0,0,-,-
COC(=O)c1cccc(N2CCCC2=O)c1,0,0,0,0,0
Cc1nn(-c2ccccc2)c2c1C(c1ccccc1)C(C#N)=C(N)O2 (centres undefined),52,0,0,0,0
CCN1/C(=C/c2ccc3cc(C)ccc3[n+]2CC)Sc2ccc3sccc3c21,0,58,0,0,0
O=C(COC(=O)c1ccc(Br)o1)NCc1ccc2c(c1)OCO2,0,0,0,0,0
CC(C)NC(=O)c1sc(=S)n2c1[nH]c(=O)c1ccc(C(=O)NCCc3ccc(Cl)cc3)cc12,0,49,0,0,0
O=[N+]([O-])c1cccc(-c2noc(-c3cccs3)n2)c1,75,0,0,56,0
O=c1[nH]c(C2CCCN(S(=O)(=O)c3ccccc3)C2)nc2c1nnn2Cc1ccccc1Br (centres undefined),0,0,0,0,0
